According to ChEMBL document CHEMBL3745621, “Synthesis and evaluation of gallocyanine dyes as potential agents for the treatment of Alzheimer's disease and related neurodegenerative tauopathies” (Eur J Med Chem, 2016):
Calls of active or inactive are those of the source. The calls are words filed in the database; no cut-off is given here.

Assays:
[1] = target: Dickkopf-related protein 1/Low-density lipoprotein receptor-related protein 6 (Homo sapiens) (UniProt O94907+O75581); test: Inhibition of DKK1/LRP6 (unknown origin) expressed in HEK293 cells assessed as inhibition of DKK1/LRP6 interaction at 100 uM after 2 hrs by immunofluorescence method; assay type: cell-based
Dickkopf-related protein 1/Low-density lipoprotein receptor-related protein 6 (Homo sapiens), sequence (O75581 20-1613 partner limits assumed): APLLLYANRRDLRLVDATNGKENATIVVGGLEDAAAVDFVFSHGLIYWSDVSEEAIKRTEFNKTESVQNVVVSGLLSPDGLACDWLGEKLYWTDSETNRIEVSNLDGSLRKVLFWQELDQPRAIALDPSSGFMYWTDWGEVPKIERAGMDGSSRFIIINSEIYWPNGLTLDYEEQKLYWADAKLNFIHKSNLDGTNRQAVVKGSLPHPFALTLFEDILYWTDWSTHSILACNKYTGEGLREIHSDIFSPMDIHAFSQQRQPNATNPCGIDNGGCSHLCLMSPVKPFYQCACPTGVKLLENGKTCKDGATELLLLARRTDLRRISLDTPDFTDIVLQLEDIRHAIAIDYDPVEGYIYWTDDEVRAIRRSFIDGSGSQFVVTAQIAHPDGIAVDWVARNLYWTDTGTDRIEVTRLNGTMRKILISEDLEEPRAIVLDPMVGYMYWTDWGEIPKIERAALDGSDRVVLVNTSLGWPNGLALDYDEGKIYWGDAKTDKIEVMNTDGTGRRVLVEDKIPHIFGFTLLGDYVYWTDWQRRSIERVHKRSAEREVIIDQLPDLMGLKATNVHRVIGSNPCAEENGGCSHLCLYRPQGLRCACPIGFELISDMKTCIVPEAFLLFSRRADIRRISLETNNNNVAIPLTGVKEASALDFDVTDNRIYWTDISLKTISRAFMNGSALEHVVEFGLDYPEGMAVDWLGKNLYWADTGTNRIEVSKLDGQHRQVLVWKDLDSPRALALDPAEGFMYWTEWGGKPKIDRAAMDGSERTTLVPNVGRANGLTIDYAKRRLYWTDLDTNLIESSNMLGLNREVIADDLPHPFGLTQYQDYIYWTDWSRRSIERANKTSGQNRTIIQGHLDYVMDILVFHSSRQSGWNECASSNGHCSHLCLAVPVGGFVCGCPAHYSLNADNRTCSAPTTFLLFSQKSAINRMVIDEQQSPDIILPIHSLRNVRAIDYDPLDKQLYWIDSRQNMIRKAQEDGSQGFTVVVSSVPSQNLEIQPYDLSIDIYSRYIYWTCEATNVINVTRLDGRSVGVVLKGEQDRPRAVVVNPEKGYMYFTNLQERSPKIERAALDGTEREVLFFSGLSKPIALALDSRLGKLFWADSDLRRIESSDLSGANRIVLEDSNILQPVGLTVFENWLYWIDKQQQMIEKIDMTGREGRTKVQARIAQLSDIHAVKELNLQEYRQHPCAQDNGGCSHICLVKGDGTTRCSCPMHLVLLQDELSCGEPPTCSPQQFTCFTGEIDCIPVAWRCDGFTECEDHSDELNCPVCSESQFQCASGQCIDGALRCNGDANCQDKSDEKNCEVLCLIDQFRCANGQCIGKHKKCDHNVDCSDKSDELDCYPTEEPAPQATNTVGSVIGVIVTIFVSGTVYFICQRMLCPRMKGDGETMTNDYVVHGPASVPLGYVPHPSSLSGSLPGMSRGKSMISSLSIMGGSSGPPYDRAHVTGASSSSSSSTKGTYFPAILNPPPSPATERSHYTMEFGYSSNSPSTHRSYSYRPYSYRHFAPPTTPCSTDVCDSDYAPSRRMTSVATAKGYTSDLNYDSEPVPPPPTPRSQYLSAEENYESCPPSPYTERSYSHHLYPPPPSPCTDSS
Dickkopf-related protein 1/Low-density lipoprotein receptor-related protein 6 (Homo sapiens), sequence (O94907 32-266 limits assumed): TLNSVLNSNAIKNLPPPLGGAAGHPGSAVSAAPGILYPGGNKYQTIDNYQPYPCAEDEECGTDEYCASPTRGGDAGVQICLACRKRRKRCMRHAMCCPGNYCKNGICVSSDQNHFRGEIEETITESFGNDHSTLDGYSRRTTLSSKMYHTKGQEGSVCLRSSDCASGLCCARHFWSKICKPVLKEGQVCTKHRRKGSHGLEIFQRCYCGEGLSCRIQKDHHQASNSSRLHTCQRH
In short: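 HEK-293 cells stably overexpressing LRP6, sub-confluent, incubated 2 h at 4 °C with DKK1 conditioned medium plus compound or DMSO. Fixed in 3% paraformaldehyde, blocked in PBS/0.1% BSA, stained with rabbit anti-DKK1 and Alexa488 secondary; DAPI nuclei. Surface DKK1 fluorescence quantified over 750 cells as % DKK1 binding; three independent experiments in duplicate.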

[2] = Cytotoxicity against mouse primary cortical neurons assessed viable cells at 100 uM after 24 hrs by MTT assay; assay type: cell-based, Cerebral cortex neuron; details: for viability at 24 h, 100 µM: primary cortical neurons, read-out: Activity
In short: (§1)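 Primary mouse cortical neurons seeded at 25,000 or 15,000 cells/well and grown 6 days at 37 °C, 5% CO2. Test compound was then added in fresh medium (final DMSO 0.1%) for 24 h at 37 °C. MTT (2.5 mg/ml in PBS) was added for 4 h. Formazan was extracted with isopropanol/HCl and absorbance read at 545 nm. Read-out is % viable cells.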

[3] = Cytotoxicity against mouse primary cortical neurons assessed as viable cells at 10 uM after 24 hrs by MTT assay; assay type: cell-based, Cerebral cortex neuron; details: for viability at 24 h, 10 µM: primary cortical neurons, read-out: Activity; in short: as §1
[4] = target: Dickkopf-related protein 1/Lrp6 (Mus musculus) (UniProt O54908+O88572); test: Inhibition of DKK1-LRP6 interactions in mouse cortical neurons assessed as inhibition of prostaglandinJ2-induced tau phosphorylation at Ser396 residue at 10 uM for 1 hr by western bloting
Dickkopf-related protein 1/Lrp6 (Mus musculus), sequence (O88572 whole entry, looked up, one chain of several): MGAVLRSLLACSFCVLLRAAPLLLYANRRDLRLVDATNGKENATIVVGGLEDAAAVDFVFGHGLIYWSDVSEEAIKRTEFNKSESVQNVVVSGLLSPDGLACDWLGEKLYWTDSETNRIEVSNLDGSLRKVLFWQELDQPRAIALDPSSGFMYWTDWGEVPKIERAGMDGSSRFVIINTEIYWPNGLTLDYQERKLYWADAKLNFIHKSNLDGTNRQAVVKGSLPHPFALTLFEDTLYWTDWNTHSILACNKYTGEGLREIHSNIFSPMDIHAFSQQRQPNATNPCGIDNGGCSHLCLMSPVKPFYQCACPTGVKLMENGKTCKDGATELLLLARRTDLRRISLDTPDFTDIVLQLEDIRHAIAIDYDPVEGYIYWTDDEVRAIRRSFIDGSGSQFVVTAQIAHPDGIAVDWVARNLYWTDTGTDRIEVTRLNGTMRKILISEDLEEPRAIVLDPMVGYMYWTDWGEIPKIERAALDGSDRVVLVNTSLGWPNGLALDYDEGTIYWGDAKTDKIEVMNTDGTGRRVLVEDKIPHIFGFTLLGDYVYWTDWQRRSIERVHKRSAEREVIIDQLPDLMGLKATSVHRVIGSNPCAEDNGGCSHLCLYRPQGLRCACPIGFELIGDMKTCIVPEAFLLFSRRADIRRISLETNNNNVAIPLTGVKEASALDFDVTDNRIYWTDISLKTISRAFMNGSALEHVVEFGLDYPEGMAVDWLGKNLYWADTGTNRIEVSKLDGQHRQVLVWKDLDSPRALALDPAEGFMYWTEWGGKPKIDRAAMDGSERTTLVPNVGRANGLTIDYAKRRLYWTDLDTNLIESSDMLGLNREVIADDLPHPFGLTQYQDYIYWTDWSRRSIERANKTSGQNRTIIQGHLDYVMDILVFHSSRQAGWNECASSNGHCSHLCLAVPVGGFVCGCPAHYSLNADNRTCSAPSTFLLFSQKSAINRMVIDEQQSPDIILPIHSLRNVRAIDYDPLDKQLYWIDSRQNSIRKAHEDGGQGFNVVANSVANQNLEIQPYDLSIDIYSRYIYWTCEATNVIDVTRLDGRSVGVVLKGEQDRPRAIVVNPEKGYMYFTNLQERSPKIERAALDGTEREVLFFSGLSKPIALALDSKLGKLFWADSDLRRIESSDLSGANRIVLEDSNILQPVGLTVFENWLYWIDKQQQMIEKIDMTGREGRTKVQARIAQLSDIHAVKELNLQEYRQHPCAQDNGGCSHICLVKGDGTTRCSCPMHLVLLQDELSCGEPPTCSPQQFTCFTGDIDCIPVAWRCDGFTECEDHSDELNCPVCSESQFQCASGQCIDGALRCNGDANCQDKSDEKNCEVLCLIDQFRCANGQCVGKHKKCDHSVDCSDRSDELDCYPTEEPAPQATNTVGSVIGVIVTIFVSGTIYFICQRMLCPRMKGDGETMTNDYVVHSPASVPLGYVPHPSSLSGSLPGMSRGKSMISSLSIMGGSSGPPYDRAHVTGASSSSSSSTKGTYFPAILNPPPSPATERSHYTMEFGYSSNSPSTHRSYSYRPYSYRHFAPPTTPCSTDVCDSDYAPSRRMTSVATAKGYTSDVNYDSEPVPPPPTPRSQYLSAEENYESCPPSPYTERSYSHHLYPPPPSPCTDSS
In short: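 Primary mouse cortical neurons treated 1 h at 37 °C with 20 µM PGJ2 plus compound or DMSO. Lysed at 4 °C in Tris/NaCl/EDTA/Triton buffer, pH 7.6, with protease and phosphatase inhibitors; protein measured by Bradford. SDS-PAGE western blot probed with anti-pSer396 tau (1:1000, overnight, 4 °C) and anti-actin; ECL detection. Densitometry normalized to actin; three independent experiments, mean SD.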

[5] = target: T1, Dickkopf-related protein 1 (Mus musculus, UniProt O54908); test: Inhibition of mouse DKK1 assessed as inhibition of DKK1-alkaline phophatase binding to LRP5 transfected in HEK293 cells; assay type: cell-based
T1 sequence (O54908 whole entry): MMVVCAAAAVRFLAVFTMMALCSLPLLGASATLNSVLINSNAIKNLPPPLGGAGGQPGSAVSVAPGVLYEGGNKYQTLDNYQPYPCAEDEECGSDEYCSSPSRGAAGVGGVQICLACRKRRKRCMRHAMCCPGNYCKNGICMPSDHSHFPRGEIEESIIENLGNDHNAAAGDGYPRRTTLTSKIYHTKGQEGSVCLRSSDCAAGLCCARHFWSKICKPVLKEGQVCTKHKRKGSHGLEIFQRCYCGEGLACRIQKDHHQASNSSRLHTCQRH

Row | Structure (SMILES) | inhibition [1] | viability at 24 h, 100 µM [2] | viability at 24 h, 10 µM [3] | inhibition [4] | IC50 [5] | Activity ([2]; cerebral cortex neuron, 24 h, 100 µM) | Activity ([3]; cerebral cortex neuron, 24 h, 10 µM)
1 | CCCN(CCC)c1ccc2nc3c(C(=O)OC)cc(=O)c(O)c-3oc2c1 | Active | 100% | 100% |  |  |  | 
2 | CN(C)c1ccc2nc3c(C(=O)O)cc(=O)c(O)c-3oc2c1 [listing 1 of 3 here] | Active |  |  | Active |  |  | 
3 | COCCOC(=O)c1cc(O)c(O)c2oc3cc(=[N+](C)C)ccc-3nc12 | Active | 100% | 100% |  |  |  | 
4 | CCCCOC(=O)c1cc(=O)c(O)c2oc3cc(N(C)C)ccc3nc1-2 | Active | 100% | 100% | Active |  |  | 
5 | CCCCOC(=O)c1cc(O)c(O)c2oc3cc(=[N+](C)C)ccc-3nc12 | Active | 100% | 100% |  |  |  | 
6 | CCCCCCOC(=O)c1cc(=O)c(O)c2oc3cc(N(C)C)ccc3nc1-2 | Active | 100% | 100% | Active |  |  | 
7 | COC(=O)c1cc(=O)c(O)c2oc3cc(N(C)C)ccc3nc1-2 | Active | 100% | 100% | Active |  |  | 
8 | CCCCOC(=O)c1cc(=O)c(O)c2oc3cc(N(CCC)CCC)ccc3nc1-2 | Active | 100% | 100% |  |  |  | 
9 | CN(C)c1ccc2nc3c(C(=O)O)cc(=O)c(O)c-3oc2c1 [listing 2 of 3 here] |  | 100% | 100% |  | 3 µM |  | 
10 | Cc1cc(=O)cc2oc3cc(N(C)C)ccc3nc1-2 | Active | 100% | 100% |  |  |  | 
11 | CCCCCCOC(=O)c1cc(O)c(O)c2oc3cc(=[N+](C)C)ccc-3nc12 | Active | 100% | 100% |  |  |  | 
12 | COCCOC(=O)c1cc(=O)c(O)c2oc3cc(N(C)C)ccc3nc1-2 | Active | 100% | 100% | Active |  |  | 
13 | CCOC(=O)c1cc(O)c(O)c(O)c1 [ETHYLGALLATE] | Active | 100% | 100% |  |  |  | 
14 | CN(C)c1ccc2nc3ccc(=O)c(O)c-3oc2c1 | Active | 100% | 100% | Active |  |  | 
15 | CC(C)OC(=O)c1cc(=O)c(O)c2oc3cc(N(C)C)ccc3nc1-2 | Active | 100% | 100% | Active |  |  | 
16 | CCOC(=O)c1cc(O)c(O)c2oc3cc(=[N+](C)C)ccc-3nc12 | Active | 100% | 100% |  |  |  | 
17 | CN(C)c1ccc2nc3c(C(=O)O)cc(=O)c(O)c-3oc2c1 [listing 3 of 3 here] |  |  |  |  |  | 100% | 100%
18 | CN(C)c1ccc2nc3c(O)cc(=O)cc-3oc2c1 | Active | 100% | 100% |  |  |  | 
19 | CCOC(=O)c1cc(=O)c(O)c2oc3cc(N(C)C)ccc3nc1-2 | Active | 100% | 100% | Active |  |  | 
20 | CN(C)c1ccc2nc3c(C(=O)OCc4ccccc4)cc(=O)c(O)c-3oc2c1 | Active | 100% | 100% | Active |  |  | 
